Paper PMC9064169 (ACS chemical biology, 2021)
Where a chain is given by its changes, count along the chain named. “Also recorded” adds a separate entry of the source. Read-outs that look alike come from different tables or passages of the source. One block for each molecule: values may come before it.

Columns and labels:
[1] = molecular target: full-length Nurr1 (NBRE response element) (Homo sapiens, UniProt P43354); test: Luciferase reporter assay, full-length receptor on NBRE response element; format: cell-based
Sequence of full-length Nurr1 (NBRE response element) (P43354 whole entry, species assumed): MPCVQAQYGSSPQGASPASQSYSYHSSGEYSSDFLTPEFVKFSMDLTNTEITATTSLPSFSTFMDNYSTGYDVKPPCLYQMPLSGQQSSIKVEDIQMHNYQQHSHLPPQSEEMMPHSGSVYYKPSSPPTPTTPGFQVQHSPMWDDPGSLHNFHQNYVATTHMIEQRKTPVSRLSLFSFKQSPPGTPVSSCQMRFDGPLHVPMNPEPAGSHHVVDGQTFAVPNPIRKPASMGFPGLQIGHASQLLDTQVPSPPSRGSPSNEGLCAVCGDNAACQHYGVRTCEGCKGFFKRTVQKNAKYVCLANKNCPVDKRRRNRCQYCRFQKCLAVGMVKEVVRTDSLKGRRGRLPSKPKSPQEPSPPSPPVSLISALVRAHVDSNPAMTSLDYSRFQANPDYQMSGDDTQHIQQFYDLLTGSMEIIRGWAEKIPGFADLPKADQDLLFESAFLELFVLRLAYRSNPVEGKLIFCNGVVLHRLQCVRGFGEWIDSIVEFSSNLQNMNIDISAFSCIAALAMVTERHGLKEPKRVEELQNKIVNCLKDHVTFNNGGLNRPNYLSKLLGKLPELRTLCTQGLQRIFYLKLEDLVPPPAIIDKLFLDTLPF

[2] = Chemical stability in solution; format: physicochemical; settings: observed during data acquisition; see references 26-28
[3] = molecular target: T1, Arg563Ala His516Ala double mutant Nurr1 LBD (Homo sapiens, UniProt P43354, H516A/R563A); test: MST binding to Arg563Ala/His516Ala double mutant Nurr1 LBD
T1 sequence (P43354 360-595 H516A/R563A limits assumed): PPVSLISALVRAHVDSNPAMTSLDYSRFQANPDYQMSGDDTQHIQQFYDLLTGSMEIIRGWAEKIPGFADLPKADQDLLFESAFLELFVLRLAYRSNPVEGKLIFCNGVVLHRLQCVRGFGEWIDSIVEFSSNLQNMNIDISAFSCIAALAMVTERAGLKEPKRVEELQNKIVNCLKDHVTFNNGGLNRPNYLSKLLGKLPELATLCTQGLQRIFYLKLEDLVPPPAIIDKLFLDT

[4] = molecular target: Nurr1 ligand binding domain (LBD) (Homo sapiens, UniProt P43354); test: Microscale thermophoresis
Sequence of Nurr1 ligand binding domain (LBD) (P43354 360-595 limits assumed): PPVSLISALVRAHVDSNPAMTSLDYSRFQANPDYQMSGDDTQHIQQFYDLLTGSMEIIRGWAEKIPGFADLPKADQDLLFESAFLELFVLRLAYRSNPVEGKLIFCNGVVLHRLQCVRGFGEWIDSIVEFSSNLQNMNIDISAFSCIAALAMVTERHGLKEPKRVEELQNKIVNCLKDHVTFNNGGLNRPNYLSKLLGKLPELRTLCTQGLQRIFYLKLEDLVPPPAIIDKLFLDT
How it was run: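 KD for the Nurr1 LBD measured by microscale thermophoresis, with 0.1% of the surfactant Pluronic F127 present. To exclude non-specific binding by aggregates, the assay was repeated at increasing Pluronic F127 concentrations. Values are from three or more independent measurements ± SD.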

[5] = molecular target: T2, Arg563Ala mutant Nurr1 LBD (Homo sapiens, UniProt P43354, R563A); test: MST binding to Arg563Ala mutant Nurr1 LBD
T2 sequence (P43354 360-595 R563A limits assumed): T1 sequence (P43354 360-595 H516A/R563A limits assumed) with A157H

[6] = molecular target: endogenous full-length Nurr1 (Mus musculus, UniProt Q06219); test: qPCR of Nurr1 target gene transcripts; format: cell-based; settings: 24 h
Sequence of endogenous full-length Nurr1 (Q06219 whole entry): as the sequence (P43354 whole entry, species assumed) above, with T131S, G134S, E354D counted along it
How it was run: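 Mouse MN9D cells treated with test compound at 10 μM, or over a concentration series, for 24 h. Vehicle was DMSO. mRNA was isolated and Th and Vmat2 transcripts were measured by qPCR. Values were normalized to housekeeping gene Hprt and expressed as fold-change over DMSO-treated cells. Values are from three or more independent measurements ± SD.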

[7] = test system: MN9D cells; test: Cytotoxicity / viability in MN9D cells; format: cell-based; settings: 24 h treatment
[8] = molecular target: T3, LBD of RXRα (Homo sapiens, UniProt P19793); test: Binding to the LBD of RXRα
T3 sequence (P19793 227-458 limits assumed): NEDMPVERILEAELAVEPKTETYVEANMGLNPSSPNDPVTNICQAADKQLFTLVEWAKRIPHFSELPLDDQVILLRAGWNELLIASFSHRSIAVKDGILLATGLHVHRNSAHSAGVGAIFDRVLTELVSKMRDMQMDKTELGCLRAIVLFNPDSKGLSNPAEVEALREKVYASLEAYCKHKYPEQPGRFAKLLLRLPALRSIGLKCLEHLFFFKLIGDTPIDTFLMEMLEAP

[9] = molecular target: His516Ala mutant Nurr1 LBD (Homo sapiens, UniProt P43354, H516A); test: MST binding to His516Ala mutant Nurr1 LBD
Sequence of His516Ala mutant Nurr1 LBD (P43354 360-595 H516A limits assumed): as the sequence (P43354 360-595 limits assumed) above, with H157A counted along it

[10] = cited from earlier work
[11] = test system: zebrafish; settings: cited from earlier work
[12] = MN9D cells, 10 μM, normalized to Hprt

SMILES: Oc1cc2cc[nH]c2cc1O [DHI, 5,6-dihydroxyindole]
Chemical stability in solution [10]: readily auto-oxidizes and polymerizes
Expression of th and vmat2 in zebrafish [11]: stimulates the expression of th and vmat2

SMILES: Nc1ccc2cc[nH]c2c1 [6-aminoindole]
Chemical stability in solution [2]: autooxidation and polymerization in solution
Cytotoxicity in MN9D cells [7]: significant cytotoxicity

SMILES: Oc1ccc2cc[nH]c2c1 [6-hydroxyindole]
Chemical stability in solution [2]: autooxidation and polymerization in solution
Cytotoxicity in MN9D cells [7]: significant cytotoxicity

Further lines, with some results ahead:

Activity of Nurr1 in luciferase reporter assay (full-length receptor, NBRE) [1]: stimulates the activity of Nurr1
Chemical stability in solution [2]: stable
Improvement of affinity relative to wildtype, double mutant [3]: ~ 2 fold
Effect of increasing surfactant concentration on affinity for the Nurr1 LBD ([4]; MST binding assay): only has a minor effect
Affinity for the Nurr1 LBD compared with reference ligands ([4]; in vitro and in luciferase reporter assays): comparable to DHI and amodiaquine
Improvement of affinity relative to wildtype, Arg563Ala mutant [5]: ~ 2 fold
Vmat2 expression, fold-change relative to vehicle (DMSO) [6, 12]: 2.4 fold
Potency in MN9D cells compared with reference ligands ([6]; Th and Vmat2 expression): superior to that of DHI and amodiaquine
Saturable binding to the LBD of RXRα [8]: does not exhibit saturable binding
Improvement of affinity relative to wildtype, His516Ala mutant [9]: ~ 2 fold
SMILES: Clc1ccc2[nH]ccc2c1 [5-chloroindole]
Cytotoxicity in MN9D cells [7]: non-cytotoxic; also recorded: not cytotoxic

Binding to Arg563Ala/His516Ala double mutant relative to wildtype [3]: eliminated
Binding to Arg563Ala mutant relative to wildtype [5]: eliminated
Th expression, fold-change relative to vehicle (DMSO) [6, 12]: 2.2 fold
Vmat2 expression, fold-change relative to vehicle (DMSO) [6, 12]: 2.5 fold
Binding affinity for His516Ala mutant relative to wildtype [9]: statistically unchanged
SMILES: Brc1ccc2[nH]ccc2c1 [5-bromoindole]
Cytotoxicity in MN9D cells [7]: somewhat toxic to cells under certain conditions (≥10 μM, 24 h)

Kd [4]: 8 ± 1.5 µM
SMILES: CCN(CC)Cc1cc(Nc2ccnc3cc(Cl)ccc23)ccc1O [amodiaquine, reference compound]
